Active and inactive are the calls of the source. No cut-off for these calls is given here.

Data set [1] relates to Mus musculus. In words: Neurotoxicity in Albino mouse at 30 mg/kg, ip after 4 hrs by RotaRod test. It is filed as toxicity, organism-based. Set-up: dose 30 mg/kg, route intraperitoneal. The conditions noted are these: in vivo. The procedure, abridged:
(§1)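 Phase I protocol of the NINCDS antiepileptic drug development programme in albino mice, covering MES, subcutaneous pentylenetetrazole (metrazol) and rotarod neurotoxicity. Doses were 30, 100 and 300 mg/kg, read at 1/2 h and 4 h. One animal per dose and time point, scored as 0/1 (no activity) or 1/1 (noticeable activity).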
Background: The rotarod test checks motor coordination on a turning rod.

In data set [2] the test system is Mus musculus. The data set can be described thus: Neurotoxicity in Albino mouse at 100 mg/kg, ip after 4 hrs by RotaRod test. Set-up: dose 100 mg/kg, route intraperitoneal. It is filed as toxicity, organism-based. The conditions noted are these: in vivo. In outline: as §1
Data set [3] deals with Mus musculus. The data set can be described thus: Neurotoxicity in Albino mouse at 300 mg/kg, ip after 4 hrs by RotaRod test. In kind it is toxicity, organism-based. Details: dose 300 mg/kg, route intraperitoneal. To be noted: in vivo. The procedure, abridged:
as §1

Data set [4] concerns Mus musculus. In words: Anticonvulsant activity against metrazole-induced seizures in Albino mouse at 100 mg/kg, ip after 30 mins by scMet assay. It is filed as functional, organism-based. Details: dose 100 mg/kg. The procedure, abridged:
as §1

Data set [5] concerns Mus musculus. The data set can be described thus: Antidepressant activity in Albino mouse assessed as duration of immobility at 10 mg/kg, ip by forced-swimming test. It is filed as functional. The conditions noted are these: route intraperitoneal. In outline: (§2)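 Porsolt forced-swim test in albino mice. Drug given ip at 0.5 ml/20 g body weight, 1 h before testing. Controls received 1% aqueous Tween 80. Each mouse was placed singly in a water-filled Plexiglas cylinder for 6 min. Immobility (floating upright with only slight movements to stay afloat) was timed over the last 4 min.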

The subject of data set [6] is Mus musculus. In words: Antidepressant activity in Albino mouse assessed as duration of immobility at 10 mg/kg, ip by forced-swimming test relative to control. In kind it is functional. The conditions noted are these: route intraperitoneal. In outline: as §2
The test system of data set [7] is Mus musculus. In words: Anticonvulsant activity in Albino mouse by MES test at 30mg/kg, ip after 30 mins. It is filed as functional, organism-based. In outline: as §1
Data set [8] relates to Mus musculus. The data set can be described thus: Anticonvulsant activity in Albino mouse by MES test at 100 mg/kg, ip after 30 mins. It is filed as functional, organism-based. Details: dose 100 mg/kg. In outline:
as §1

In data set [9] the test system is Mus musculus. The data set can be described thus: Anticonvulsant activity in Albino mouse by MES test at 300 mg/kg, ip after 30 mins. In kind it is functional, organism-based. Set-up: dose 300 mg/kg. The procedure, abridged: as §1
Data set [10] has as its system Mus musculus. The data set can be described thus: Anticonvulsant activity against metrazole-induced seizures in Albino mouse at 30 mg/kg, ip after 30 mins by scMet assay. It is filed as functional, organism-based. Details: dose 30 mg/kg. The procedure, abridged:
as §1

Data set [11] concerns Mus musculus. The data set can be described thus: Anticonvulsant activity against metrazole-induced seizures in Albino mouse at 300 mg/kg, ip after 30 mins by scMet assay. It is filed as functional, organism-based. Details: dose 300 mg/kg. The procedure, abridged:
as §1

The subject of data set [12] is Mus musculus. The data set can be described thus: Anticonvulsant activity in Albino mouse at 30 mg/kg, ip after 4 hrs by MES test. In kind it is functional, organism-based. Set-up: dose 30 mg/kg. In outline: as §1
For data set [13], the system named is Mus musculus. The data set can be described thus: Anticonvulsant activity in Albino mouse at 100 mg/kg, ip after 4 hrs by MES test. Details: dose 100 mg/kg. It is filed as functional, organism-based. The procedure, abridged:
as §1

In data set [14] the test system is Mus musculus. In words: Anticonvulsant activity in Albino mouse at 300 mg/kg, ip after 4 hrs by MES test. In kind it is functional, organism-based. Details: dose 300 mg/kg. In outline: as §1
The test system of data set [15] is Mus musculus. The data set can be described thus: Anticonvulsant activity against metrazole-induced seizures in Albino mouse at 30 mg/kg, ip after 4 hrs by scMet. It is filed as functional, organism-based. Details: dose 30 mg/kg. The procedure, abridged: as §1
Data set [16] has as its system Mus musculus. The data set can be described thus: Anticonvulsant activity against metrazole-induced seizures in Albino mouse at 100 mg/kg, ip after 4 hrs by scMet assay. In kind it is functional, organism-based. Set-up: dose 100 mg/kg. The procedure, abridged:
as §1

The subject of data set [17] is Mus musculus. The data set can be described thus: Anticonvulsant activity against metrazole-induced seizures in Albino mouse at 300 mg/kg, ip after 4 hrs by scMet assay. In kind it is functional, organism-based. Details: dose 300 mg/kg. The procedure, abridged: as §1
Data set [18] has as its system Mus musculus. In words: Neurotoxicity in Albino mouse at 30 mg/kg, ip after 30 mins by RotaRod test. In kind it is toxicity, organism-based. Set-up: dose 30 mg/kg, route intraperitoneal. The conditions noted are these: in vivo, 0.5 h. The procedure, abridged:
as §1

Data set [19] concerns Mus musculus. The data set can be described thus: Neurotoxicity in Albino mouse at 100 mg/kg, ip after 30 mins by RotaRod test. The conditions noted are these: in vivo, 0.5 h. In kind it is toxicity, organism-based. Details: dose 100 mg/kg, route intraperitoneal. In outline:
as §1

Data set [20] deals with Mus musculus. In words: Neurotoxicity in Albino mouse at 300 mg/kg, ip after 30 mins by RotaRod test. To be noted: in vivo, 0.5 h. In kind it is toxicity, organism-based. Details: dose 300 mg/kg, route intraperitoneal. The procedure, abridged: as §1

Consider `CNC(=S)N1N=C(c2ccco2)CC1c1ccco1` (stereo not given), for which the Activity entry with Mus musculus [1] is “Not Active”; in the data set with Mus musculus [2], “Not Active”; in the data set on Mus musculus [3], “Not Active”; in the data set on Mus musculus [5], 186 s; in the data set with Mus musculus [6], -11.42%; in the data set on Mus musculus [18], “Not Active”. Further, the Activity entry in the data set with Mus musculus [19] and with Mus musculus [20] was “Not Active” each time. Further, the outcome in the data set on Mus musculus [4], in the data set with Mus musculus [7], with Mus musculus [8], in the data set with Mus musculus [9], in the data set on Mus musculus [10] and in the data set on Mus musculus [11] was inactive. In the data set with Mus musculus [15], the outcome was inactive. For the same compound, the result with Mus musculus [12], with Mus musculus [13], in the data set with Mus musculus [14], in the data set with Mus musculus [16] and in the data set on Mus musculus [17] was Active.

Turning to `S=C(Nc1ccccc1)N1N=C(c2ccco2)CC1c1ccco1` (stereo not given), the Activity result in the data set with Mus musculus [1] is “Not Active”; in the data set on Mus musculus [2] it was “Not Active”; in the data set on Mus musculus [3], “Not Active”; in the data set on Mus musculus [5] it was 181 s; in the data set with Mus musculus [6] it was -13.81%; in the data set on Mus musculus [18], “Not Active”. The Activity entry in the data set on Mus musculus [19] and in the data set with Mus musculus [20] was “Not Active” throughout. Further, the result with Mus musculus [4] and in the data set on Mus musculus [11] was Active. The outcome in the data set with Mus musculus [7], in the data set with Mus musculus [8], with Mus musculus [9], in the data set with Mus musculus [10], with Mus musculus [12] and with Mus musculus [13] was inactive. Moreover, the result in the data set on Mus musculus [14], in the data set on Mus musculus [15], in the data set on Mus musculus [16] and with Mus musculus [17] was inactive.

For `c1ccc(N2N=C(c3ccco3)CC2c2ccco2)cc1` (stereo not given), the Activity result in the data set with Mus musculus [1] was “Not Active”; in the data set with Mus musculus [2], “Not Active”; in the data set with Mus musculus [3], “Not Active”; with Mus musculus [5], 169 s; in the data set on Mus musculus [6] it was -19.52%; in the data set with Mus musculus [18], “Not Active”. Further, the Activity result in the data set on Mus musculus [19] and in the data set on Mus musculus [20] was “Not Active” each time. The result with Mus musculus [4], in the data set on Mus musculus [7], in the data set on Mus musculus [10], with Mus musculus [11], in the data set with Mus musculus [12] and in the data set on Mus musculus [13] was inactive. For the same compound, the result in the data set on Mus musculus [14], with Mus musculus [15], in the data set with Mus musculus [16] and in the data set on Mus musculus [17] was inactive. For the same compound, the result with Mus musculus [8] and with Mus musculus [9] was Active.

For `CCNC(=S)N1N=C(c2ccco2)CC1c1ccco1` (stereo not given), the Activity entry in the data set with Mus musculus [1] was “Not Active”; in the data set with Mus musculus [2], “Not Active”; in the data set on Mus musculus [3], “Not Active”; with Mus musculus [5], 211 s; in the data set with Mus musculus [6], 0.48%; in the data set on Mus musculus [18] it was “Not Active”. The Activity result in the data set with Mus musculus [19] and in the data set on Mus musculus [20] was “Not Active” each time. Besides, the result in the data set on Mus musculus [4], with Mus musculus [10], with Mus musculus [11] and in the data set on Mus musculus [17] was Active. The result in the data set on Mus musculus [7], in the data set on Mus musculus [8], in the data set with Mus musculus [9], in the data set on Mus musculus [12], in the data set with Mus musculus [13] and in the data set with Mus musculus [14] was inactive. For the same compound, the outcome in the data set on Mus musculus [15] and in the data set with Mus musculus [16] was inactive.

(Values after ChEMBL document CHEMBL1143773, “Synthesis and studies on antidepressant and anticonvulsant activities of some 3-(2-furyl)-pyrazoline derivatives” (Eur J Med Chem, 2007).)
